Measured values published in ChEMBL document CHEMBL4052623, “Synthesis and antiproteasomal activity of novel O-benzyl salicylamide-based inhibitors built from leucine and phenylalanine” (Eur J Med Chem, 2017).

Key:
K562 = test: Antiproliferative activity against human K562 cells after 72 hrs by calcein AM staining based fluorescence assay; assay type: functional; settings: K562, 72 h
In short: (§1)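 Cells treated with three-fold compound dilutions in triplicate for 72 h. Calcein AM added afterwards and live-cell fluorescence read at 485/538 nm (ex/em). GI50, the concentration lethal to 50% of tumour cells, calculated from dose-response curves.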

U-266 = test: Antiproliferative activity against human U266 cells after 72 hrs by calcein AM staining based fluorescence assay; assay type: functional; settings: U-266, 72 h; in short: as §1
CCRF-CEM = test: Antiproliferative activity against human CEM cells after 72 hrs by calcein AM staining based fluorescence assay; assay type: functional; in short: as §1
[1] = target: T1, Proteasome Macropain subunit MB1 (Homo sapiens) (UniProt P28074); test: Inhibition of chymotrypsin like activity of 26S proteasome beta 5 subunit in human U266 cells assessed as residual activity using N-Suc-LLVY-AMC as substrate at 10 uM preincubated for 1 hr followed by substrate addition and measured after 4 hrs by fluorescence assay relative to control; assay type: cell-based
T1 sequence (whole entry): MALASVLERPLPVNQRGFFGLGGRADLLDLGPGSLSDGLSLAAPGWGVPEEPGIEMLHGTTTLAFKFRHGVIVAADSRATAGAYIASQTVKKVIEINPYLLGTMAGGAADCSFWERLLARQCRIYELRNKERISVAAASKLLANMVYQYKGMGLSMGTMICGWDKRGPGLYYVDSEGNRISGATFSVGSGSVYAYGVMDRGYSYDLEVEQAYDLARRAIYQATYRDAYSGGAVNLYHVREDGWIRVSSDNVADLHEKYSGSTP

[2] = target: T2, Proteasome Macropain subunit MB1 (Homo sapiens, UniProt P28074); test: Inhibition of chymotrypsin-like activity of 26S proteasome beta 5 subunit in human U266 cells using Suc-LLVY-aminoluciferin as substrate after 1 hr by Proteosome-Glo luminescence assay; assay type: cell-based
T2 sequence (P28074 whole entry): T1 sequence (whole entry)
In short: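 U266 multiple myeloma cells plated at 20,000 cells/well and exposed to varying compound concentrations for 1 h at 37 °C, in duplicate. 26S proteasome activity measured immediately as luciferase-coupled hydrolysis of the β5 substrate Suc-LLVY-aminoluciferin (Proteasome-Glo), read by luminescence. Activity normalised to untreated cells; IC50 derived from dose-response curves.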

[3] = target: T3, Proteasome component C5 (Homo sapiens) (UniProt P20618); test: Inhibition of caspase like activity of 26S proteasome beta 1 subunit in human U266 cells assessed as residual activity using […] as substrate at 10 uM preincubated for 1 hr followed by substrate addition and measured after 4 hrs by fluorescence assay relative to control; assay type: cell-based
T3 sequence (whole entry): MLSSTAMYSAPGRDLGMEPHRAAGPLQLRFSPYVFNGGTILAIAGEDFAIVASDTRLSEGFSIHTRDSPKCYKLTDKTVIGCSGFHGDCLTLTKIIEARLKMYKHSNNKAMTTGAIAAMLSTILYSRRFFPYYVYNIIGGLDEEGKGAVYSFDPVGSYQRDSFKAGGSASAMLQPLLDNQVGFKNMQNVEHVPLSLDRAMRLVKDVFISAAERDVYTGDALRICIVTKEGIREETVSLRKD

[4] = target: Proteasome Macropain subunit (Homo sapiens) (UniProt P49721); test: Inhibition of trypsin like activity of 26S proteasome beta 2 subunit in human U266 cells assessed as residual activity using […] as substrate at 10 uM preincubated for 1 hr followed by substrate addition and measured after 4 hrs by fluorescence assay relative to control; assay type: cell-based
Sequence of Proteasome Macropain subunit (Homo sapiens) (P49721 whole entry): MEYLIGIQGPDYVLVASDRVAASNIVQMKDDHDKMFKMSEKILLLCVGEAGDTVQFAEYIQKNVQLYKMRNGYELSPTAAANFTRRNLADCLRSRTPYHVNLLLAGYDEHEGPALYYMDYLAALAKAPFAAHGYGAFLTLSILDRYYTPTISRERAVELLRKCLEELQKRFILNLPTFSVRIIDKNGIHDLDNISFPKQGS

Compound | GI50 (K562) [µM] | GI50 (U-266) [µM] | GI50 (CCRF-CEM) [µM] | Activity [1] [%] | IC50 [2] [µM] | Activity [3] [%] | Activity [4] [%]
CON(C)C(=O)[C@@H](CC(C)C)NC(=O)[C@H](Cc1ccccc1)NC(=O)[C@H](CC(C)C)NC(=O)c1cc(Cl)ccc1OCc1ccccc1 | 28.9 | 22.6 | 17.6 | – | – | – | –
CC(C)CC(C=O)NC(=O)[C@H](Cc1ccccc1)NC(=O)c1cc(Cl)ccc1OCc1ccccc1 (some centres undefined) | 17.3 | 17.7 | 15.1 | 95 | > 1 | 39.9 | 92
CON(C)C(=O)[C@H](Cc1ccccc1)NC(=O)[C@H](Cc1ccccc1)NC(=O)[C@H](CC(C)C)NC(=O)c1cc(Cl)ccc1O | 22.2 | 23.1 | 16.3 | – | – | – | –
CC(C)C[C@H](NC(=O)c1cc(Cl)ccc1OCc1ccccc1)C(=O)N[C@@H](Cc1ccccc1)C(=O)N[C@@H](C=O)CC(C)C | 0.73 | 0.21 | 0.4 | 20.7 | 0.075 | 19.7 | > 100
O=C[C@H](Cc1ccccc1)NC(=O)[C@H](Cc1ccccc1)NC(=O)c1cc(Cl)ccc1OCc1ccccc1 | 27.1 | 21.7 | 15.5 | 97.3 | > 1 | 71.5 | 78.4
CON(C)C(=O)[C@H](CC(C)C)NC(=O)[C@H](Cc1ccccc1)NC(=O)[C@H](CC(C)C)NC(=O)c1cc(Cl)ccc1OCc1ccccc1 | 16.4 | 48.6 | 19 | – | – | – | –
CON(C)C(=O)[C@H](CC(C)C)NC(=O)[C@H](CC(C)C)NC(=O)[C@H](CC(C)C)NC(=O)c1cc(Cl)ccc1OCc1ccccc1 | 55.6 | 55.2 | 30.6 | – | – | – | –
CC(C)C[C@H](NC(=O)c1cc(Cl)ccc1OCc1ccccc1)C(=O)N[C@@H](CC(C)C)C(=O)N[C@@H](C=O)CC(C)C | 0.98 | 0.38 | 0.58 | 18 | 0.182 | 35.5 | 74.3
CON(C)C(=O)[C@H](Cc1ccccc1)NC(=O)[C@H](CC(C)C)NC(=O)c1cc(Cl)ccc1OCc1ccccc1 | 22.5 | 81.9 | 19.5 | – | – | – | –
COC(=O)[C@H](Cc1ccccc1)NC(=O)[C@H](CC(C)C)NC(=O)[C@H](CC(C)C)NC(=O)c1cc(Cl)ccc1OCc1ccccc1 | 70.3 | 72.2 | 31.4 | – | – | – | –
COC(=O)[C@H](CC(C)C)NC(=O)[C@H](CC(C)C)NC(=O)[C@H](CC(C)C)NC(=O)c1cc(Cl)ccc1OCc1ccccc1 | 87.5 | 84.9 | 48.4 | – | – | – | –
CON(C)C(=O)[C@@H](CC(C)C)NC(=O)[C@H](CC(C)C)NC(=O)[C@H](CC(C)C)NC(=O)c1cc(Cl)ccc1OCc1ccccc1 | 34 | 23.7 | 11.5 | – | – | – | –
CC(C)C[C@H](NC(=O)c1cc(Cl)ccc1O)C(=O)N[C@@H](Cc1ccccc1)C(=O)N[C@H](CO)Cc1ccccc1 | 27.3 | 18.9 | 10.8 | – | – | – | –
CON(C)C(=O)[C@H](CC(C)C)NC(=O)c1cc(Cl)ccc1OCc1ccccc1 | 42.7 | 54.1 | 45.2 | – | – | – | –
CC(C)C[C@@H](C=O)NC(=O)c1cc(Cl)ccc1OCc1ccccc1 | 23.6 | 55.8 | 24.3 | 68.8 | > 1 | 68.2 | 57.5
CON(C)C(=O)[C@H](Cc1ccccc1)NC(=O)[C@H](Cc1ccccc1)NC(=O)[C@H](CC(C)C)NC(=O)c1cc(Cl)ccc1OCc1ccccc1 | 34.7 | 56.3 | 35.7 | – | – | – | –
CON(C)C(=O)[C@H](Cc1ccccc1)NC(=O)[C@H](CC(C)C)NC(=O)c1cc(Cl)ccc1O | 93.6 | 79.2 | 48.2 | – | – | – | –
CON(C)C(=O)[C@H](CC(C)C)NC(=O)[C@H](CC(C)C)NC(=O)c1cc(Cl)ccc1O | 98.1 | 69 | 63 | – | – | – | –
CON(C)C(=O)C(Cc1ccccc1)NC(=O)[C@H](Cc1ccccc1)NC(=O)c1cc(Cl)ccc1O (some centres undefined) | 79.5 | 68.7 | 54.2 | – | – | – | –

Compound | GI50 (K562) [µM] | GI50 (U-266) [µM] | GI50 (CCRF-CEM) [µM] | Activity [1] [%] | IC50 [2] [µM] | Activity [3] [%] | Activity [4] [%]
CC(C)CC(C=O)NC(=O)[C@H](CC(C)C)NC(=O)c1cc(Cl)ccc1OCc1ccccc1 (some centres undefined) | 21 | 37 | 16.3 | 84.3 | > 1 | 35.3 | 88.1
CON(C)C(=O)[C@H](CC(C)C)NC(=O)c1cc(Cl)ccc1O | > 100 | > 100 | 58.6 | – | – | – | –
COC(=O)[C@@H](CC(C)C)NC(=O)[C@H](Cc1ccccc1)NC(=O)[C@H](CC(C)C)NC(=O)c1cc(Cl)ccc1OCc1ccccc1 | > 100 | 88.5 | 68.2 | – | – | – | –
CON(C)C(=O)[C@@H](CC(C)C)NC(=O)[C@H](Cc1ccccc1)NC(=O)c1cc(Cl)ccc1OCc1ccccc1 | 25.8 | 67.4 | 32.2 | – | – | – | –
CON(C)C(=O)[C@H](CC(C)C)NC(=O)[C@H](Cc1ccccc1)NC(=O)[C@H](CC(C)C)NC(=O)c1cc(Cl)ccc1O | 30.9 | 32.8 | 17.2 | – | – | – | –
CON(C)C(=O)[C@H](Cc1ccccc1)NC(=O)[C@H](Cc1ccccc1)NC(=O)c1cc(Cl)ccc1OCc1ccccc1 | 29.6 | 72.1 | 28.6 | – | – | – | –
O=C[C@H](Cc1ccccc1)NC(=O)c1cc(Cl)ccc1OCc1ccccc1 | 33.3 | 63.8 | 17.7 | 70.8 | > 1 | 53 | 70.2
CC(C)C[C@@H](C=O)NC(=O)[C@H](CC(C)C)NC(=O)[C@H](CC(C)C)NC(=O)c1cc(Cl)ccc1OCc1ccccc1 | 0.76 | 0.2 | 0.41 | 11.8 | 0.057 | 34.6 | 54.2
CC(C)C[C@@H](CO)NC(=O)[C@H](Cc1ccccc1)NC(=O)[C@H](CC(C)C)NC(=O)c1cc(Cl)ccc1O | 22.4 | 11.8 | 8.45 | – | – | – | –
CC(C)C[C@H](NC(=O)c1cc(Cl)ccc1OCc1ccccc1)C(=O)N[C@H](C=O)Cc1ccccc1 | 16.3 | 14.8 | 11 | 85.2 | > 1 | 67.8 | 85.9
CON(C)C(=O)[C@H](Cc1ccccc1)NC(=O)c1cc(Cl)ccc1O | 99.1 | 72.4 | 55.5 | – | – | – | –
CC(C)C[C@H](NC(=O)c1cc(Cl)ccc1O)C(=O)N[C@H](C=O)Cc1ccccc1 | 57.9 | 64.9 | 27.7 | > 100 | > 1 | > 100 | 81
COC(=O)[C@H](CC(C)C)NC(=O)[C@H](Cc1ccccc1)NC(=O)[C@H](CC(C)C)NC(=O)c1cc(Cl)ccc1OCc1ccccc1 | 58.5 | 83.7 | 48.5 | – | – | – | –
CON(C)C(=O)[C@H](CC(C)C)NC(=O)[C@H](Cc1ccccc1)NC(=O)c1cc(Cl)ccc1O | 90.9 | 71.6 | 64.1 | – | – | – | –
CON(C)C(=O)[C@H](Cc1ccccc1)NC(=O)c1cc(Cl)ccc1OCc1ccccc1 | 50.9 | 92.3 | 65.2 | – | – | – | –
CON(C)C(=O)[C@H](Cc1ccccc1)NC(=O)[C@H](CC(C)C)NC(=O)[C@H](CC(C)C)NC(=O)c1cc(Cl)ccc1OCc1ccccc1 | 44.2 | 47.2 | 15.1 | – | – | – | –
COC(=O)[C@@H](CC(C)C)NC(=O)[C@H](CC(C)C)NC(=O)[C@H](CC(C)C)NC(=O)c1cc(Cl)ccc1OCc1ccccc1 | > 100 | 82 | 51 | – | – | – | –
CON(C)C(=O)[C@H](CC(C)C)NC(=O)[C@H](CC(C)C)NC(=O)c1cc(Cl)ccc1OCc1ccccc1 | 33.2 | 35.2 | 22.2 | – | – | – | –
COC(=O)[C@H](Cc1ccccc1)NC(=O)[C@H](Cc1ccccc1)NC(=O)[C@H](CC(C)C)NC(=O)c1cc(Cl)ccc1OCc1ccccc1 | 72 | 82.1 | 48 | – | – | – | –
